Measurements published in ChEMBL document CHEMBL1135421, “2-(Anilinomethyl)imidazolines as alpha1 adrenergic receptor agonists: the discovery of alpha1a subtype selective 2'-alkylsulfonyl-substituted analogues” (J Med Chem, 2002).
“And” between values parts separate entries of the source, which are not always exact repeats. Equal entries are not always repeated.

Columns and labels:
[1] = molecular target: T1, Alpha-1A adrenergic receptor (Homo sapiens) (UniProt P35348); experiment: Efficacy as % of the maximal effect observed for nonselective agonist phenylephrine in rat-1 fibroblasts expressing human Alpha-1 adrenergic receptor; assay type: functional
T1 sequence (whole entry): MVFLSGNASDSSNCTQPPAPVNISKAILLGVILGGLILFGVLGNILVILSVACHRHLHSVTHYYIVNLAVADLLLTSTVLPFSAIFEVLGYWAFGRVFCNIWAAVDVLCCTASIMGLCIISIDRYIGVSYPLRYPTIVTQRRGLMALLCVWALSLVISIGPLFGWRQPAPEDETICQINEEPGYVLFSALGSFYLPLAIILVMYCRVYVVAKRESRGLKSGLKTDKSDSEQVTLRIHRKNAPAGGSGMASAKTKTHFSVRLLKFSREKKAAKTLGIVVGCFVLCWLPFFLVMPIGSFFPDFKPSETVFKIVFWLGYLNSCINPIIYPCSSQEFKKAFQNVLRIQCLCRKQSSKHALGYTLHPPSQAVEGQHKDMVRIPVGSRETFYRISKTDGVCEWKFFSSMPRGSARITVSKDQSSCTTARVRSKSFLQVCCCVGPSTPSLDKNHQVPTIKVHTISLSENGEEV
How it was run: (§1)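 Rat-1 fibroblasts expressing human α1a/α1b/α1d, grown in DMEM with 10% heat-inactivated FBS and 0.6 mg/mL G418, plated 6000 cells/well and cultured 48 h at 37 °C. Loaded 2 h at 37 °C with Calcium Green (4 μM), 0.2% pluronic acid and 2.5 mM probenecid in HEPES buffer pH 7.4. FLIPR read at room temperature: 10 s baseline, then 50 s after compound. 11-point curves as % of 40 μM phenylephrine response, top concentration typically 5 μM.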

[2] = molecular target: T2, Alpha-2A adrenergic receptor (Homo sapiens, UniProt P08913); experiment: Agonist potency at Alpha-2A stably expressed in CHO cells.; assay type: functional, cell-based
T2 sequence (P08913 whole entry): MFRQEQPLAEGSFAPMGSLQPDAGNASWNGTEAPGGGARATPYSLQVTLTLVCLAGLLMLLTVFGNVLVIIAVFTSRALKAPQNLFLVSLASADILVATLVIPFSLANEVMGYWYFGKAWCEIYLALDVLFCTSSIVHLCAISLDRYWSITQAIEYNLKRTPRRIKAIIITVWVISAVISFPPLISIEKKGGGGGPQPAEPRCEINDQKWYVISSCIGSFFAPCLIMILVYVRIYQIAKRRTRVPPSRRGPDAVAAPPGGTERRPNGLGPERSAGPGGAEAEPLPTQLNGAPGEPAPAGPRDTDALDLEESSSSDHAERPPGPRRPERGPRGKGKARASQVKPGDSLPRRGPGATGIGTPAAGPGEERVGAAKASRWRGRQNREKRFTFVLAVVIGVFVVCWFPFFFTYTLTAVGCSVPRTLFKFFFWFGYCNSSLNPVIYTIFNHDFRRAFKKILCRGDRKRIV

[3] = molecular target: T3, Alpha-2A adrenergic receptor (Homo sapiens) (UniProt P08913); experiment: Efficacy as percentage of the maximal effect observed for nonselective agonist UK-14304 in CHO cells expressing human Alpha-2A adrenergic receptor; assay type: functional, cell-based
T3 sequence (whole entry): T2 sequence (P08913 whole entry)

[4] = molecular target: T4, Alpha-1B adrenergic receptor (Homo sapiens) (UniProt P35368); experiment: Efficacy as % of the maximal effect observed for nonselective agonist phenylephrine in rat-1 fibroblasts expressing human Alpha-1B adrenergic receptor; assay type: functional; how it was run: as §1
T4 sequence (whole entry): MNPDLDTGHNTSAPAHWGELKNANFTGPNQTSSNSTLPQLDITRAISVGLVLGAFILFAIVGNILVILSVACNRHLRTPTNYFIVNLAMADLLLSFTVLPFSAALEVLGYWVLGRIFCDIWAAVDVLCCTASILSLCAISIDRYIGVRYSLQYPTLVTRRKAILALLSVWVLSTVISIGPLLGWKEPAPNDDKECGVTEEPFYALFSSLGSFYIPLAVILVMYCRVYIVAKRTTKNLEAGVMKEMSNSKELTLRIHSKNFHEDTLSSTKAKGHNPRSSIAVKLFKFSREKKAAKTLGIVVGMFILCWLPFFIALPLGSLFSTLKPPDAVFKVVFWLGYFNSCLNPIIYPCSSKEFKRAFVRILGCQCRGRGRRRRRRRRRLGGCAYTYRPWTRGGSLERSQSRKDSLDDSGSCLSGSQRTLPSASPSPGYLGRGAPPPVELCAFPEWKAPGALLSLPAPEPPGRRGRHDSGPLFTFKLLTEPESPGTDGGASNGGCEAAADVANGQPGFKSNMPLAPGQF

[5] = molecular target: T2, Alpha-2A adrenergic receptor; experiment: Affinity to human Alpha-2A adrenergic receptor determined by radioligand binding techniques from chinese hamster ovary (CHO) cells; assay type: cell-based
[6] = molecular target: T5, Alpha-1B adrenergic receptor (Homo sapiens, UniProt P35368); experiment: Agonist potency at Alpha-1B adrenergic receptor expressed in rat-1 fibroblasts; assay type: functional
T5 sequence (P35368 whole entry): T4 sequence (whole entry)

[7] = molecular target: T6, Alpha-1A adrenergic receptor (Homo sapiens, UniProt P35348); experiment: Agonist potency at Alpha-1 adrenergic receptor assayed in rat-1 fibroblasts expressing human Alpha-1 adrenergic receptor; assay type: functional; how it was run: as §1
T6 sequence (P35348 whole entry): T1 sequence (whole entry)

[8] = molecular target: T7, Alpha-1D adrenergic receptor (Homo sapiens) (UniProt P25100); experiment: Efficacy as percent maximal effect observed for nonselective agonist phenylephrine in rat-1 fibroblasts expressing human Alpha-1D adrenergic receptor; assay type: functional; how it was run: as §1
T7 sequence (whole entry): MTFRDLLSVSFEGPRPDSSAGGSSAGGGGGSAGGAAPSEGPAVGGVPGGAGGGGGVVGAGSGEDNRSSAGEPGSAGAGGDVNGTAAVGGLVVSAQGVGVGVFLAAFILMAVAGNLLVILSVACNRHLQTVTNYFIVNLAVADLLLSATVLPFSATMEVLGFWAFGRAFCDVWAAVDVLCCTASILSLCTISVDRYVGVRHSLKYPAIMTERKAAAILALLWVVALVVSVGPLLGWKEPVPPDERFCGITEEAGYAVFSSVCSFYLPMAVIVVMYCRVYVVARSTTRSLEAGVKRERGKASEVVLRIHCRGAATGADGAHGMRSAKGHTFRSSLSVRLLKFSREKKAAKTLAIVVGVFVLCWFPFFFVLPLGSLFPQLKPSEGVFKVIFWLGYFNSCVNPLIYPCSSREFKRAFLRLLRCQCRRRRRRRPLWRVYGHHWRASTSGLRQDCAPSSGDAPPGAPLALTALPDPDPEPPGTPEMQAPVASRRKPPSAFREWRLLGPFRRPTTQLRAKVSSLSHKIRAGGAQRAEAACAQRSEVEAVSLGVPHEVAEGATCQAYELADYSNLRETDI

[9] = molecular target: T2, Alpha-2A adrenergic receptor; experiment: Agonist potency at Alpha-2A adrenergic receptor expressed in CHO cells; assay type: functional, cell-based

Compound	Max [1] [%]	EC50 [2]	Max [3] [%]	Max [4] [%]	Ki [5] [µM]	EC50 [6] [µM]	EC50 [7] [µM]	Max [8] [%]	EC50 [9] [µM]
CSc1cc(F)ccc1NCC1=NCCN1	93	0.316 µM	47	78	0.0589	0.00603	0.00776	75	
CS(=O)(=O)c1cccc(F)c1NCC1=NCCN1	106	> 10 µM	38		0.871	> 100	0.0417		
COc1ccc(SC)c(NCC2=NCCN2)c1	101	0.447 µM and 0.2 µM	52	92	0.219	0.00363	0.00158	91	
CCCS(=O)(=O)c1ccccc1NCC1=NCCN1	115		23						
CS(=O)(=O)c1ccc(F)cc1NCC1=NCCN1	96	> 10 µM	18		4.47	> 100	0.0166		
C[S+]([O-])c1ccccc1NCC1=NCCN1 (centres undefined)	91		21		0.977	> 100			> 10
CS(=O)(=O)c1cc(F)ccc1NCC1=NCCN1	61		19		0.398	> 100			> 10
CSc1ccccc1NCC1=NCCN1			76		0.0479			55	
CS(=O)(=O)c1ccc(Cl)cc1NCC1=NCCN1	91	> 10 µM	42	103	> 7.94	0.0617	0.00282		
CSc1ccc(Cl)cc1NCC1=NCCN1	82	0.00631 µM	93	103	0.0417	0.000501	0.000437	106	
CSc1ccc(F)cc1NCC1=NCCN1	90	0.0251 µM	96	92	0.0182	0.00186	0.00229	107	
CS(=O)(=O)c1ccc(C(F)(F)F)cc1NCC1=NCCN1	95	> 10 µM	33		> 7.94	> 100	1.1		
Cc1ccc(S(C)(=O)=O)c(NCC2=NCCN2)c1	98	> 10 µM	24	91	3.89	0.141	0.00195		
CSc1c(F)cccc1NCC1=NCCN1	91		102	48	0.166	0.0851	0.00776	59	0.1
CC(C)S(=O)(=O)c1ccccc1NCC1=NCCN1	70				2.95	> 10	1.95		> 10
CCS(=O)(=O)c1ccccc1NCC1=NCCN1	115		10		1.32	> 100	0.24		> 10
CC(C)Sc1ccccc1NCC1=NCCN1	115		64	29	0.0813	0.0617	0.00501		0.417
CS(=O)(=O)c1c(F)cccc1NCC1=NCCN1			64		> 7.94	> 100	0.024		> 10
CSc1ccc(C(F)(F)F)cc1NCC1=NCCN1	111	> 10 µM	40	114	0.2	0.00603	0.0105	58	
CS(=O)(=O)c1ccccc1NCC1=NCCN1	103	> 10 µM	11		5.62	> 100			
CSc1ccc(C)cc1NCC1=NCCN1	101	0.0251 µM	87	96	0.0631	0.000417	0.00011	107	
CCSc1ccccc1NCC1=NCCN1	109		67	82	0.0813	0.0138	0.00339	34	0.251
CS(=O)(=O)c1cc(Cl)ccc1NCC1=NCCN1	41	> 10 µM	38		5.01		0.513		
